Inhibition and Activity data for two compounds are collected here from ChEMBL document CHEMBL3997791, “Nanomolar-Potency Aminophenyl-1,3,5-triazine Activators of the Cystic Fibrosis Transmembrane Conductance Regulator (CFTR) Chloride Channel for Prosecretory Therapy of Dry Eye Diseases” (J Med Chem, 2017).

Data set [1] is filed under the species Homo sapiens. The data set is described as follows: Inhibition of sodium/potassium pump in human primary bronchial epithelial cells assessed as effect on short-circuit current at 10 uM after 10 mins by voltage clamp method. In outline:
(§1)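 Primary human bronchial epithelial cells grown at air-liquid interface, mounted in Ussing chambers in symmetrical HCO3−-buffered solutions (95% O2/5% CO2, 37 °C), with Ag/AgCl electrodes. After 10 min preincubation with 10 µM compound, sequential additions were 20 µM amiloride, 20 µM forskolin, 10 µM CFTRinh-172 and 100 µM ATP. Traces represent two to four experiment sets.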

For data set [2], the target named is T1, Anoctamin-1 (Homo sapiens) (UniProt Q5XXA6).
T1 sequence (whole entry): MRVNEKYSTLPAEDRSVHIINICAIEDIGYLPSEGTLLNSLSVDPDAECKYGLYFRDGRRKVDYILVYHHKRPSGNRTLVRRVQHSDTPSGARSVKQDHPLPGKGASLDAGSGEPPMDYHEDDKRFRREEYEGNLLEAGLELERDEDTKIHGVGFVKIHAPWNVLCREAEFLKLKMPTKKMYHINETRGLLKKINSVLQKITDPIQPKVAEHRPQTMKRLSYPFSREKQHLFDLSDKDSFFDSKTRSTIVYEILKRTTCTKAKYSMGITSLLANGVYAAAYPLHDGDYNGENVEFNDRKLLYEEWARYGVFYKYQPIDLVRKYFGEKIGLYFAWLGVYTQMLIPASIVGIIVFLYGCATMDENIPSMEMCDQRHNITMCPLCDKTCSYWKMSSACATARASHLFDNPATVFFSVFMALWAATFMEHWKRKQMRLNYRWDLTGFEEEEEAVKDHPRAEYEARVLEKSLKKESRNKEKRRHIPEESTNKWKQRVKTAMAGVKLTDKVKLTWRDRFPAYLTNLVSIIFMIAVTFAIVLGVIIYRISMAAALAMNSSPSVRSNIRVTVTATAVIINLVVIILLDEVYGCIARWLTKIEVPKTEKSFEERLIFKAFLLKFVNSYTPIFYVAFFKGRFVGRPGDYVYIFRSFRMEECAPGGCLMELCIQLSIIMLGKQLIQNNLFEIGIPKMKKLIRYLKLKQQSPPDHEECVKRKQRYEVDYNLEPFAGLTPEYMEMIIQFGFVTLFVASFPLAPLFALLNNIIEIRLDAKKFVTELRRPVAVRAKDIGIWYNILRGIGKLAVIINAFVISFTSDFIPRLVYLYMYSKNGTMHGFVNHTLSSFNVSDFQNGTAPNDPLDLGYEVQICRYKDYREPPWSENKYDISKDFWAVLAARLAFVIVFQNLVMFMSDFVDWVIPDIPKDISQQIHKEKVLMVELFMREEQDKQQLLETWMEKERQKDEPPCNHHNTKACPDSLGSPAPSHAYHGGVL
The data set is described as follows: Activation of human TMEM16A expressed in FRT cells co-expressing YFP assessed as increase in iodide influx at 10 uM measured after 10 mins for 2 to 12 sec by fluorescence assay. The data set is classed as cell-based. Put shortly:
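FRT cells stably coexpressing TMEM16A and YFP-H148Q; compound at 10 μM. Fluorescence quenching read in plate reader after iodide addition (activation) or iodide plus ATP addition (inhibition); initial rate of iodide influx computed as linear measure of channel function. Representative of two to four experiment sets.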

The target of data set [3] is T2, Solute carrier family 12 member 2 (Homo sapiens) (UniProt P55011).
T2 sequence (whole entry): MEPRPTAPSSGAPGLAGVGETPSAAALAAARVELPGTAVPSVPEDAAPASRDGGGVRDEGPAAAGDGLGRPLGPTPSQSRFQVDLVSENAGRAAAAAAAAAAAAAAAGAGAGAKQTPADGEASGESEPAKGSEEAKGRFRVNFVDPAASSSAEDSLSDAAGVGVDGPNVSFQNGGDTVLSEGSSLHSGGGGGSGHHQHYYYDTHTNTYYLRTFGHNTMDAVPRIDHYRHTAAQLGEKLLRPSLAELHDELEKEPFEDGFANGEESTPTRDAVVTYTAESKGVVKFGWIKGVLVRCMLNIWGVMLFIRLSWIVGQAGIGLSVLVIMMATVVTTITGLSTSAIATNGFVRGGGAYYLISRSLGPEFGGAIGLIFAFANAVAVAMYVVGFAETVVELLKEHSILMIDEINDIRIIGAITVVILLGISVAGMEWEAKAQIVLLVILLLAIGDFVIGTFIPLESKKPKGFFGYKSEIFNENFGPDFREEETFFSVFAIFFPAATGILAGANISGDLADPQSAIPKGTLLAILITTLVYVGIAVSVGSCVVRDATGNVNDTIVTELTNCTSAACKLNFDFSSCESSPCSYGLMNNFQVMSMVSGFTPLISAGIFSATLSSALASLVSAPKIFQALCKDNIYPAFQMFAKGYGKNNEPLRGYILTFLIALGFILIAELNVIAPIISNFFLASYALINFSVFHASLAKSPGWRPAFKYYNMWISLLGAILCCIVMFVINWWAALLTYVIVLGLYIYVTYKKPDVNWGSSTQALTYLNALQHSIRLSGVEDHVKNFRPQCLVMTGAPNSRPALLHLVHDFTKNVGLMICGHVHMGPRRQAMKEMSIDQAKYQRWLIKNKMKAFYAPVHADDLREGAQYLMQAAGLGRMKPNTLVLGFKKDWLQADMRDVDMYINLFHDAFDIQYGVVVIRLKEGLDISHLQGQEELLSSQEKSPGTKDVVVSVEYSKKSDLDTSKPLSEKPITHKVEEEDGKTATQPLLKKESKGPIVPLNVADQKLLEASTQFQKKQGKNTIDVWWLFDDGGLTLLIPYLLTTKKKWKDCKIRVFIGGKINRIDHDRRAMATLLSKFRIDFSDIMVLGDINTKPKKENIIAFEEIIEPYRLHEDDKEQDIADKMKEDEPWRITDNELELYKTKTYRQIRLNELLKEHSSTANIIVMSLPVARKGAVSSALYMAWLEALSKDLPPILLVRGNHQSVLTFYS
As to the kind of experiment: Inhibition of NKCC1 in human primary bronchial epithelial cells assessed as effect on short-circuit current at 10 uM after 10 mins by voltage clamp method. Put shortly:
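Primary human bronchial epithelial cultures (air-liquid interface) in Ussing chambers, symmetrical HCO3−-buffered solutions, 95% O2/5% CO2, 37 °C. After 10 min preincubation with 10 μM compound, sequential 20 μM amiloride, 20 μM forskolin, 10 μM CFTRinh-172, 100 μM ATP; short-circuit current recorded under voltage clamp.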

Data set [4] is filed under the species Homo sapiens. The data set is described as follows: Inhibition of potassium channel in human primary bronchial epithelial cells assessed as effect on short-circuit current at 10 uM after 10 mins by voltage clamp method. In outline:
as §1

Data set [5] can be described thus: Elevation of cAMP level in Fischer rat thyroid cells co-expressing YFP and human CFTR at 10 uM incubated for 10 mins by immunoassay. The format is ADME, cell-based. To be noted: thyroid cell. Put shortly: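 FRT cells expressing wild-type CFTR in 12-well plates, PBS-washed, incubated 10 min with 10 μM compound without or with 90 nM forskolin; references were forskolin alone (90 nM, 20 μM) and 20 μM forskolin + 100 μM IBMX. Lysates assayed for cAMP by immunoassay; mean ± SEM, n = 4.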
Background: Changes in cAMP serve as a functional read-out for many G protein-coupled receptors.

Calls of active or inactive are those of the source. The calls are words filed in the database; no cut-off is given here.

On to `CCN(CC)c1nc(Nc2ccc3ncsc3c2)nc(OC(C(F)(F)F)C(F)(F)F)n1`, for which the inhibition result (in the data set filed under Homo sapiens [1]; in data set [3]; in the data set listed under Homo sapiens [4]) was “inactive” in each case. Besides, the result in data set [2] was inactive. The Activity entry in data set [5] was “Non-Toxic”.

Regarding `CNc1nc(Nc2ccccc2)nc(OCC(F)(F)C(F)F)n1`, the inhibition entry (in the data set listed under Homo sapiens [1]; in data set [3]; in the data set listed under Homo sapiens [4]) was “inactive” each time. In data set [2], the result was inactive. For the same compound, the Activity entry in data set [5] was “Non-Toxic”.
